In brackets after ≈: the same amount, converted by molar mass. Activity calls are given as the source filed them. The calls are words filed in the database; no cut-off is given here.
Columns and labels:
[1] = system: Candida albicans; assay: Antimicrobial activity against Candida albicans ATCC 44373 by broth microdilution method; assay type: functional
How it was run: (§1)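 Yeasts grown on potato dextrose agar. Inoculum was standardized by McFarland turbidity as for bacteria, into RPMI 1640 broth (M27-A2). DMSO-dissolved compound was tested in twofold dilutions from 320 to 1.25 at 35 °C for 24 h, in duplicate. MIC was the lowest concentration completely inhibiting visible growth. Fungicidal concentration was read by subculturing 20 µL from clear wells on Sabouraud dextrose agar at 35 °C.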

[2] = system: Candida dubliniensis; assay: Antimicrobial activity against Candida dubliniensis CBS 7987 by broth microdilution method; assay type: functional; how it was run: as §1
[3] = system: Nakaseomyces glabratus; assay: Antimicrobial activity against Candida glabrata […] by broth microdilution method; assay type: functional; how it was run: as §1
[4] = system: Cryptococcus deneoformans; assay: Antimicrobial activity against Cryptococcus neoformans var.neoformans serotype D ATCC 28952 by broth microdilution method; assay type: functional
How it was run: (§2)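 Organism grown on potato dextrose agar, with turbidity-standardized inoculum in RPMI 1640 broth (M27-A2). DMSO-dissolved compound was tested in twofold dilutions from 320 to 1.25 at 35 °C, incubated up to 72 h, in duplicate. MIC was the lowest concentration with no visible growth. Cidal concentration was read by subculturing 20 µL from clear wells on Sabouraud dextrose agar, incubated for the same period.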

[5] = system: Saccharomyces cerevisiae; assay: Antimicrobial activity against Saccharomyces cerevisiae ATCC 2601 by broth microdilution method; assay type: functional; how it was run: as §2
[6] = system: Staphylococcus aureus; assay: Antimicrobial activity against Staphylococcus aureus ATCC 25923 by broth microdilution method; assay type: functional
How it was run: (§3)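 Bacteria grown overnight on Mueller–Hinton agar. Colonies were suspended in saline to McFarland turbidity (about 10^8 cfu/mL), diluted 1:100 in saline, then 1:20 in Mueller–Hinton broth, giving 5 · 10^4 cfu/mL per well. DMSO-dissolved compound was tested in twofold dilutions from 320 to 1.25 at 35 °C for 24 h. MIC was the lowest concentration with no visible turbidity (M7-A4). Bactericidal concentration was read by subculturing clear wells on Mueller–Hinton agar.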

[7] = system: Klebsiella pneumoniae; assay: Antimicrobial activity against Klebsiella pneumoniae ATCC 1003 by broth microdilution method; assay type: functional; how it was run: as §3
[8] = system: Escherichia coli; assay: Antimicrobial activity against Escherichia coli ATCC 25922 by broth microdilution method; assay type: functional; how it was run: as §3
[9] = (§4) Antimicrobial activity against Salmonella setubal ATCC 19196 by broth microdilution method; assay type: functional, Salmonella enterica subsp. enterica serovar Setubal; details: Salmonella enterica; how it was run: as §3
[10] = system: Salmonella enterica subsp. enterica serovar Setubal; assay: as §4; assay type: functional; how it was run: as §3
[11] = system: Prototheca zopfii; assay: Antimicrobial activity against Prototheca zopfii by broth microdilution method; assay type: functional; how it was run: as §2
[12] = system: Pseudomonas aeruginosa; assay: Antimicrobial activity against Pseudomonas aeruginosa ATCC 27853 by broth microdilution method; assay type: functional; how it was run: as §3
[13] = system: Rhizopus arrhizus; assay: Antimicrobial activity against Rhizopus oryzae isolate by broth microdilution method; assay type: functional
[14] = system: Sporothrix schenckii; assay: Antimicrobial activity against Sporothrix schenckii ATCC 1146 by broth microdilution method; assay type: functional
[15] = system: Fusarium solani; assay: Antimicrobial activity against Fusarium solani isolate by broth microdilution method; assay type: functional
[16] = system: Aspergillus fumigatus; assay: Antimicrobial activity against Aspergillus fumigatus isolate by broth microdilution method; assay type: functional
[17] = system: Aspergillus flavus; assay: Antimicrobial activity against Aspergillus flavus isolate by broth microdilution method; assay type: functional
[18] = system: Aspergillus niger; assay: Antimicrobial activity against Aspergillus niger isolate by broth microdilution method; assay type: functional
[19] = system: Aspergillus terreus; assay: Antimicrobial activity against Aspergillus terreus isolate by broth microdilution method; assay type: functional
[20] = system: Scedosporium boydii; assay: Antimicrobial activity against Pseudallescheria boydii isolate by broth microdilution method; assay type: functional

| Compound | Activity [3] | MFC [4] [µg/mL] | MIC [4] [µg/mL] | Activity [5] | Activity [6] | MIC [6] [µg/mL] | Activity [7] | MIC [7] [µg/mL] | Activity [8] | MIC [8] [µg/mL] | MIC [9] [µg/mL] | Activity [10] | MFC [11] [µg/mL] | MIC [11] [µg/mL] | Activity [12] | MIC [12] [µg/mL] | MFC [13] [µg/mL] | MIC [13] [µg/mL] | MFC [14] [µg/mL] | MIC [18] [µg/mL] | further results |
| --- | --- | --- | --- | --- | --- | --- | --- | --- | --- | --- | --- | --- | --- | --- | --- | --- | --- | --- | --- | --- | --- |
| O=C(NNc1c(F)c(F)c(F)c(F)c1F)c1ccoc1 | inactive | 320 (≈ 1100 µM) | 320 (≈ 1100 µM) | inactive | inactive | 320 (≈ 1100 µM) | inactive | 320 (≈ 1100 µM) | inactive | 320 (≈ 1100 µM) | 320 (≈ 1100 µM) | inactive | 320 (≈ 1100 µM) | 80 (≈ 274 µM) | inactive | 320 (≈ 1100 µM) | 320 (≈ 1100 µM) | 320 (≈ 1100 µM) | 320 (≈ 1100 µM) | 320 (≈ 1100 µM) | MFC [1]: 320 µg/mL (≈ 1100 µM); MIC [1]: 320 µg/mL (≈ 1100 µM); MFC [2]: 320 µg/mL (≈ 1100 µM); MIC [2]: 160 µg/mL (≈ 548 µM); MIC [3]: 320 µg/mL (≈ 1100 µM); MIC [14]: 320 µg/mL (≈ 1100 µM); MFC [15]: 80 µg/mL (≈ 274 µM); MIC [15]: 80 µg/mL (≈ 274 µM); Activity [16]: inactive; Activity [17]: inactive; MFC [18]: 320 µg/mL (≈ 1100 µM); MFC [19]: 320 µg/mL (≈ 1100 µM); MIC [19]: 320 µg/mL (≈ 1100 µM); Activity [20]: inactive |
| N=C(NC(=O)c1ccoc1)c1ccccc1 | inactive | 320 (≈ 1490 µM) | 160 (≈ 747 µM) | inactive | inactive | 320 (≈ 1490 µM) | inactive | 320 (≈ 1490 µM) | inactive | 320 (≈ 1490 µM) | 320 (≈ 1490 µM) | inactive | 320 (≈ 1490 µM) | 160 (≈ 747 µM) | inactive | 320 (≈ 1490 µM) | 320 (≈ 1490 µM) | 320 (≈ 1490 µM) | 320 (≈ 1490 µM) | 320 (≈ 1490 µM) | Activity [1]: inactive; Activity [2]: inactive; MIC [14]: 320 µg/mL (≈ 1490 µM); Activity [15]: inactive; MIC [15]: 320 µg/mL (≈ 1490 µM); MFC [16]: 320 µg/mL (≈ 1490 µM); MIC [16]: 320 µg/mL (≈ 1490 µM); Activity [17]: inactive; Activity [18]: inactive; MFC [19]: 320 µg/mL (≈ 1490 µM); MIC [19]: 320 µg/mL (≈ 1490 µM); MFC [20]: 160 µg/mL (≈ 747 µM); MIC [20]: 160 µg/mL (≈ 747 µM) |
| NS(=O)(=O)c1ccc(NC(=O)c2ccoc2)cc1 | inactive | – | – | inactive | inactive | – | – | 20 (≈ 75.1 µM) | inactive | – | 160 (≈ 601 µM) | inactive | – | – | inactive | – | – | – | – | 320 (≈ 1200 µM) | Activity [1]: inactive; Activity [2]: inactive; Activity [4]: inactive; MBC ([7]; read-out: MFC): 320 µg/mL (≈ 1200 µM); Activity [11]: inactive; Activity [13]: inactive; Activity [14]: inactive; Activity [15]: inactive; Activity [16]: inactive; MFC [17]: 320 µg/mL (≈ 1200 µM); MIC [17]: 320 µg/mL (≈ 1200 µM); MFC [18]: 320 µg/mL (≈ 1200 µM); Activity [19]: inactive; Activity [20]: inactive |

From ChEMBL document CHEMBL1146380, “Synthesis, antimicrobial activity, and QSAR studies of furan-3-carboxamides” (2007)
